From ChEMBL document CHEMBL1671686, “Carbapenem-resistant KPC-2-producing Escherichia coli in a Tel Aviv Medical Center, 2005 to 2008” (2010)
In brackets after ≈: the same amount, converted by molar mass.

Columns and labels:
Assay type in all cases: functional
Escherichia coli [1] = test: Antimicrobial activity against Escherichia coli isolate 157 expressing beta-lactamase KPC2, CTX-M-15, TEM and PFGE cluster 3 isolated from urine of patient by vitek-2 method in presence of beta-lactamase inhibitor Tazobactam; conditions: isolate 157, Urine
Method in brief: (§1)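 Antibiotic susceptibility of clinical carbapenem-resistant E. coli isolates (collected Feb 2005–Oct 2008) determined on the automated Vitek-2 system.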

Escherichia coli [2] = test: Antimicrobial activity against Escherichia coli isolate 157T expressing beta-lactamase KPC2 and PFGE cluster 3 isolated from urine of patient by vitek-2 method in presence of beta-lactamase inhibitor Tazobactam
Method in brief: (§2)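 Transformants were made by electroporating purified plasmids from clinical isolates into E. coli DH10B. They were selected on LB agar with 100 μg/ml ampicillin and PCR-screened for blaKPC. Susceptibility was then tested on Vitek-2.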

Escherichia coli [3] = test: Antimicrobial activity against Escherichia coli isolate 329 expressing beta-lactamase KPC2, CTX-M-2, TEM and PFGE cluster 2 isolated from blood of patient by vitek-2 method in presence of beta-lactamase inhibitor Tazobactam; method in brief: as §1
Escherichia coli [4] = test: Antimicrobial activity against Escherichia coli isolate 329T expressing beta-lactamase KPC2 and PFGE cluster 2 isolated from blood of patient by vitek-2 method in presence of beta-lactamase inhibitor Tazobactam; method in brief: as §2
Escherichia coli [5] = test: Antimicrobial activity against Escherichia coli isolate 339 expressing beta-lactamase KPC2, TEM and PFGE cluster 5 isolated from peritoneal fluid of patient by vitek-2 method in presence of beta-lactamase inhibitor Tazobactam
Method in brief: (§3)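 Clinical carbapenem-resistant E. coli isolates collected at one hospital, February 2005 to October 2008. […] Susceptibilities came from automated Vitek-2 testing.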

Escherichia coli [6] = test: Antimicrobial activity against Escherichia coli isolate 339T expressing beta-lactamase KPC2 and PFGE cluster 5 isolated from peritoneal fluid of patient by vitek-2 method in presence of beta-lactamase inhibitor Tazobactam
Method in brief: (§4)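 Test strains were E. coli DH10B transformants. Plasmids purified from the clinical isolates were electroporated in, transformants selected on LB agar with 100 μg/ml ampicillin, and colonies PCR-screened for blaKPC. Susceptibility of the transformants was then determined by automated Vitek-2 testing.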

Escherichia coli [7] = test: Antimicrobial activity against Escherichia coli isolate 360 expressing beta-lactamase KPC2, CTX-M-15, OXA-9, TEM and PFGE cluster 1 isolated from urine of patient by vitek-2 method in presence of beta-lactamase inhibitor Tazobactam; conditions: isolate 360, Urine; method in brief: as §1
Escherichia coli [8] = test: Antimicrobial activity against Escherichia coli isolate 360T expressing beta-lactamase KPC2, OXA-9 and PFGE cluster 1 isolated from urine of patient by vitek-2 method in presence of beta-lactamase inhibitor Tazobactam; method in brief: as §4
Escherichia coli [9] = test: Antimicrobial activity against Escherichia coli isolate 386 expressing beta-lactamase KPC2, CTX-M-15, OXA-9, TEM and PFGE cluster 1 isolated from wound of patient by vitek-2 method in presence of beta-lactamase inhibitor Tazobactam; method in brief: as §1
Escherichia coli [10] = test: Antimicrobial activity against Escherichia coli isolate 386T expressing beta-lactamase KPC2, OXA-9 and PFGE cluster 1 isolated from wound of patient by vitek-2 method in presence of beta-lactamase inhibitor Tazobactam; method in brief: as §4
Escherichia coli [11] = test: Antimicrobial activity against Escherichia coli isolate 540 expressing beta-lactamase KPC2, TEM and PFGE cluster 4 isolated from synovial fluid of patient by vitek-2 method in presence of beta-lactamase inhibitor Tazobactam; method in brief: as §3
Escherichia coli [12] = test: Antimicrobial activity against Escherichia coli isolate 543 expressing beta-lactamase KPC2, CTX-M-15, TEM and PFGE cluster 4 isolated from synovial fluid of patient by vitek-2 method in presence of beta-lactamase inhibitor Tazobactam; method in brief: as §1
Escherichia coli [13] = test: Antimicrobial activity against Escherichia coli isolate 543T expressing beta-lactamase KPC2 and PFGE cluster 4 isolated from synovial fluid of patient by vitek-2 method in presence of beta-lactamase inhibitor Tazobactam; method in brief: as §2
Escherichia coli [14] = test: Antimicrobial activity against Escherichia coli isolate 544 expressing beta-lactamase KPC2, TEM and PFGE cluster 4 isolated from abscess of patient by vitek-2 method in presence of beta-lactamase inhibitor Tazobactam; method in brief: as §1
Escherichia coli [15] = test: Antimicrobial activity against Escherichia coli isolate 547 expressing beta-lactamase KPC2, TEM and PFGE cluster 4 isolated from blood of patient by vitek-2 method in presence of beta-lactamase inhibitor Tazobactam; method in brief: as §3
Escherichia coli [16] = test: Antimicrobial activity against Escherichia coli isolate 547T expressing beta-lactamase KPC2 and PFGE cluster 4 isolated from blood of patient by vitek-2 method in presence of beta-lactamase inhibitor Tazobactam; method in brief: as §4
Escherichia coli [17] = test: Antimicrobial activity against Escherichia coli isolate 1679 expressing beta-lactamase KPC2, SHV-12, TEM and PFGE cluster 6 isolated from peritoneal fluid of patient by vitek-2 method in presence of beta-lactamase inhibitor Tazobactam; method in brief: as §1
Escherichia coli [18] = test: Antimicrobial activity against Escherichia coli isolate 1679T expressing beta-lactamase KPC2, TEM and PFGE cluster 6 isolated from peritoneal fluid of patient by vitek-2 method in presence of beta-lactamase inhibitor Tazobactam; method in brief: as §4
Escherichia coli [19] = test: Antimicrobial activity against Escherichia coli DH10B by vitek-2 method in presence of beta-lactamase inhibitor Tazobactam; conditions: K-12 DH10B
Method in brief: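 Plasmid-free recipient E. coli DH10B, used as the host for electroporation transformants, was tested for susceptibility on the automated Vitek-2 system.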

Escherichia coli [20] = test: Antimicrobial activity against Escherichia coli isolate 157 expressing beta-lactamase KPC2, CTX-M-15, TEM and PFGE cluster 3 isolated from urine of patient by Etest
Escherichia coli [21] = test: Antimicrobial activity against Escherichia coli isolate 157T expressing beta-lactamase KPC2 and PFGE cluster 3 isolated from urine of patient by Etest
Method in brief: (§5)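 Transformant strains. Plasmids purified from the clinical isolates were electroporated into E. coli DH10B. Transformants were selected on LB agar with 100 μg/ml ampicillin, and colonies were PCR-screened for blaKPC before susceptibility testing.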

Escherichia coli [22] = test: Antimicrobial activity against Escherichia coli isolate 329 expressing beta-lactamase KPC2, CTX-M-2, TEM and PFGE cluster 2 isolated from blood of patient by Etest
Escherichia coli [23] = test: Antimicrobial activity against Escherichia coli isolate 329T expressing beta-lactamase KPC2 and PFGE cluster 2 isolated from blood of patient by Etest; method in brief: as §5
Escherichia coli [24] = test: Antimicrobial activity against Escherichia coli isolate 339 expressing beta-lactamase KPC2, TEM and PFGE cluster 5 isolated from peritoneal fluid of patient by Etest
Escherichia coli [25] = test: Antimicrobial activity against Escherichia coli isolate 339T expressing beta-lactamase KPC2 and PFGE cluster 5 isolated from peritoneal fluid of patient by Etest; method in brief: as §5
Escherichia coli [26] = test: Antimicrobial activity against Escherichia coli isolate 360 expressing beta-lactamase KPC2, CTX-M-15, OXA-9, TEM and PFGE cluster 1 isolated from urine of patient by Etest
Escherichia coli [27] = test: Antimicrobial activity against Escherichia coli isolate 360T expressing beta-lactamase KPC2, OXA-9 and PFGE cluster 1 isolated from urine of patient by Etest; method in brief: as §5
Escherichia coli [28] = test: Antimicrobial activity against Escherichia coli isolate 386 expressing beta-lactamase KPC2, CTX-M-15, OXA-9, TEM and PFGE cluster 1 isolated from wound of patient by Etest
Escherichia coli [29] = test: Antimicrobial activity against Escherichia coli isolate 386T expressing beta-lactamase KPC2, OXA-9 and PFGE cluster 1 isolated from wound of patient by Etest; method in brief: as §5
Escherichia coli [30] = test: Antimicrobial activity against Escherichia coli isolate 540 expressing beta-lactamase KPC2, TEM and PFGE cluster 4 isolated from synovial fluid of patient by Etest
Escherichia coli [31] = test: Antimicrobial activity against Escherichia coli isolate 543 expressing beta-lactamase KPC2, CTX-M-15, TEM and PFGE cluster 4 isolated from synovial fluid of patient by Etest
Escherichia coli [32] = test: Antimicrobial activity against Escherichia coli isolate 543T expressing beta-lactamase KPC2 and PFGE cluster 4 isolated from synovial fluid of patient by Etest; method in brief: as §5
Escherichia coli [33] = test: Antimicrobial activity against Escherichia coli isolate 544 expressing beta-lactamase KPC2, TEM and PFGE cluster 4 isolated from abscess of patient by Etest
Escherichia coli [34] = test: Antimicrobial activity against Escherichia coli isolate 547 expressing beta-lactamase KPC2, TEM and PFGE cluster 4 isolated from blood of patient by Etest
Escherichia coli [35] = test: Antimicrobial activity against Escherichia coli isolate 547T expressing beta-lactamase KPC2 and PFGE cluster 4 isolated from blood of patient by Etest; method in brief: as §5
Escherichia coli [36] = test: Antimicrobial activity against Escherichia coli isolate 1679 expressing beta-lactamase KPC2, SHV-12, TEM and PFGE cluster 6 isolated from peritoneal fluid of patient by Etest
Escherichia coli [37] = test: Antimicrobial activity against Escherichia coli isolate 1679T expressing beta-lactamase KPC2, TEM and PFGE cluster 6 isolated from peritoneal fluid of patient by Etest; method in brief: as §5
Escherichia coli [38] = test: Antimicrobial activity against Escherichia coli DH10B by Etest; conditions: K-12 DH10B

Compound | MIC (Escherichia coli [21]) [µg/mL] | MIC (Escherichia coli [22]) [µg/mL] | MIC (Escherichia coli [23]) [µg/mL] | MIC (Escherichia coli [24]) [µg/mL] | MIC (Escherichia coli [25]) [µg/mL] | MIC (Escherichia coli [27]) [µg/mL] | MIC (Escherichia coli [28]) [µg/mL] | MIC (Escherichia coli [29]) [µg/mL] | MIC (Escherichia coli [30]) [µg/mL] | MIC (Escherichia coli [31]) [µg/mL] | MIC (Escherichia coli [32]) [µg/mL] | MIC (Escherichia coli [33]) [µg/mL] | MIC (Escherichia coli [34]) [µg/mL] | MIC (Escherichia coli [35]) [µg/mL] | MIC (Escherichia coli [36]) [µg/mL] | MIC (Escherichia coli [37]) [µg/mL] | MIC (Escherichia coli [38]) [µg/mL] | other results
CCN1CCN(C(=O)N[C@@H](C(=O)N[C@@H]2C(=O)N3[C@@H]2SC(C)(C)[C@@H]3C(=O)O)c2ccccc2)C(=O)C1=O [PIPERACILLIN] | – | – | – | – | – | – | – | – | – | – | – | – | – | – | – | – | – | MIC (Escherichia coli [1]): > 128 µg/mL; MIC (Escherichia coli [2]): > 128 µg/mL; MIC (Escherichia coli [3]): > 128 µg/mL; MIC (Escherichia coli [4]): > 128 µg/mL; MIC (Escherichia coli [5]): 64 µg/mL; MIC (Escherichia coli [6]): 64 µg/mL; MIC (Escherichia coli [7]): > 128 µg/mL; MIC (Escherichia coli [8]): 64 µg/mL; MIC (Escherichia coli [9]): > 128 µg/mL; MIC (Escherichia coli [10]): 64 µg/mL; MIC (Escherichia coli [11]): 64 µg/mL; MIC (Escherichia coli [12]): > 128 µg/mL; MIC (Escherichia coli [13]): > 128 µg/mL; MIC (Escherichia coli [14]): > 128 µg/mL; MIC (Escherichia coli [15]): 64 µg/mL; MIC (Escherichia coli [16]): 64 µg/mL; MIC (Escherichia coli [17]): > 128 µg/mL; MIC (Escherichia coli [18]): 64 µg/mL; MIC (Escherichia coli [19]): > 1 µg/mL
CN(C)c1cc(NC(=O)CNC(C)(C)C)c(O)c2c1C[C@H]1C[C@H]3[C@H](N(C)C)C(O)=C(C(N)=O)C(=O)[C@@]3(O)C(O)=C1C2=O [TIGECYCLINE] | 0.19 (≈ 0.324 µM) | 0.19 (≈ 0.324 µM) | 0.125 (≈ 0.213 µM) | 0.19 (≈ 0.324 µM) | 0.19 (≈ 0.324 µM) | 0.125 (≈ 0.213 µM) | 0.75 (≈ 1.28 µM) | 0.19 (≈ 0.324 µM) | 0.19 (≈ 0.324 µM) | 0.19 (≈ 0.324 µM) | 0.125 (≈ 0.213 µM) | 0.38 (≈ 0.649 µM) | 0.125 (≈ 0.213 µM) | 0.125 (≈ 0.213 µM) | 0.125 (≈ 0.213 µM) | 0.38 (≈ 0.649 µM) | 0.125 (≈ 0.213 µM) | MIC (Escherichia coli [20]; isolate 157, Urine): 0.38 µg/mL (≈ 0.649 µM); MIC (Escherichia coli [26]; isolate 360, Urine): 0.75 µg/mL (≈ 1.28 µM)
COLISTIN | 0.047 | 0.19 | 0.047 | 0.125 | 0.047 | 0.094 | 0.125 | 0.047 | 0.125 | 0.125 | 0.047 | 0.19 | 0.19 | 0.047 | 0.38 | 0.047 | 0.047 | MIC (Escherichia coli [20]): 0.125 µg/mL; MIC (Escherichia coli [26]): 0.19 µg/mL
